Measured values: ChEMBL document CHEMBL2434944, “Novel acetamidothiazole derivatives: synthesis and in vitro anticancer evaluation” (Eur J Med Chem, 2013)

Experiments:
NCI-H23 = assay: Growth inhibition of human NCI-H23 cells assessed as cell growth at 10^-5 M after 48 hrs by sulforhodamine B assay relative to control; assay type: functional; conditions: NCI-H23, 48 h, read-out: Activity
Procedure, shortened: (§1)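 NCI-60 single-dose screen at 10^-5 M. Cells grown in RPMI 1640 with 5% FBS and 2 mM L-glutamine, plated at 5,000–40,000 cells/well according to doubling time, and preincubated 24 h at 37°C, 5% CO2. Compound dissolved in DMSO and added. Exposure 48 h. Adherent cells fixed with cold TCA (10% final), suspension cells with 16% final TCA. Read-out is 0.4% SRB staining, dye solubilised in 10 mM Tris, absorbance at 515 nm. Percent growth is calculated against the time-zero plate and untreated control.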

[1] = target: T1, Leukotriene A-4 hydrolase (Homo sapiens, UniProt P09960); assay: Inhibition of human leukotriene A-4 hydrolase
T1 sequence (P09960 whole entry): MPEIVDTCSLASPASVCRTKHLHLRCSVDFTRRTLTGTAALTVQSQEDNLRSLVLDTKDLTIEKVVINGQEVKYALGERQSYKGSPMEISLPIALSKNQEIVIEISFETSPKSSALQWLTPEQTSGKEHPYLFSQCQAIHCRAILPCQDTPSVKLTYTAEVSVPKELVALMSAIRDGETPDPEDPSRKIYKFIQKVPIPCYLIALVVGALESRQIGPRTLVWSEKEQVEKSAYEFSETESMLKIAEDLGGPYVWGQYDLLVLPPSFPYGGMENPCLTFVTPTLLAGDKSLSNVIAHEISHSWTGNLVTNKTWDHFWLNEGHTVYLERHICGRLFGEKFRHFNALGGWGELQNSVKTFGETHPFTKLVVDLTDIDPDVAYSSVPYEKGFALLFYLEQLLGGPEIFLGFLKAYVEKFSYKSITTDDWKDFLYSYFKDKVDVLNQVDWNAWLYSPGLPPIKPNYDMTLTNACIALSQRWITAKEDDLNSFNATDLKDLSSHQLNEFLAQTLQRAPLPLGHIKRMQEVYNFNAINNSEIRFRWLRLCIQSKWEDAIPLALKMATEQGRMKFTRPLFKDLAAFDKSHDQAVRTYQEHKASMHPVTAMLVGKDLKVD

MOLT-4 = assay: Growth inhibition of human MOLT4 cells assessed as cell growth at 10^-5 M after 48 hrs by sulforhodamine B assay relative to control; assay type: functional; conditions: MOLT-4, 48 h, read-out: Activity; procedure, shortened: as §1
K562 = assay: Growth inhibition of human K562 cells assessed as cell growth at 10^-5 M after 48 hrs by sulforhodamine B assay relative to control; assay type: functional; conditions: K562, 48 h, read-out: Activity; procedure, shortened: as §1
UACC-257 = assay: Growth inhibition of human UACC257 cells assessed as cell growth at 10^-5 M after 48 hrs by sulforhodamine B assay relative to control; assay type: functional; conditions: UACC-257, 48 h, read-out: Activity
Procedure, shortened: (§2)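 NCI-60 single-dose screen, 10^-5 M final. Cells grown in RPMI 1640 with 5% FBS and 2 mM L-glutamine, seeded at 5,000–40,000 cells/well by doubling time. Preincubated 24 h at 37°C, 5% CO2. Compound in DMSO, diluted in medium with gentamicin, then 48 h exposure. Fixed with cold TCA, SRB stained, A515 read. Percent growth vs untreated control, time-zero plate corrected.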

Thymidylate synthase = Thymidylate synthase (Homo sapiens, UniProt P04818); assay: Inhibition of human thymidylate synthase
Thymidylate synthase, sequence (P04818 whole entry): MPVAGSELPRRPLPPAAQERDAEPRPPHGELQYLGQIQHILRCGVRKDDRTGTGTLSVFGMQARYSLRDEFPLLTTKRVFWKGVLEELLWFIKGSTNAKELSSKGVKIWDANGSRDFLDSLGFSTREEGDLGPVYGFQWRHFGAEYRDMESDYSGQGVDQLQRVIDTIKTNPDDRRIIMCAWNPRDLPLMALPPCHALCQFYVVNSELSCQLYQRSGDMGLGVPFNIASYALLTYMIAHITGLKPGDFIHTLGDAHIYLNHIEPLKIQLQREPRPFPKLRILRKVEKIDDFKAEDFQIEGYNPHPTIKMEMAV

COLO 205 = assay: Growth inhibition of human COLO205 cells assessed as cell growth at 10^-5 M after 48 hrs by sulforhodamine B assay relative to control; assay type: functional; conditions: COLO 205, 48 h, read-out: Activity; procedure, shortened: as §1
TK-10 = assay: Growth inhibition of human TK10 cells assessed as cell growth at 10^-5 M after 48 hrs by sulforhodamine B assay relative to control; assay type: functional; conditions: TK-10, 48 h, read-out: Activity; procedure, shortened: as §2
UACC-62 = assay: Growth inhibition of human UACC62 cells assessed as cell growth at 10^-5 M after 48 hrs by sulforhodamine B assay relative to control; assay type: functional; conditions: UACC-62, 48 h, read-out: Activity; procedure, shortened: as §2
OVCAR-5 = assay: Growth inhibition of human OVCAR5 cells assessed as cell growth at 10^-5 M after 48 hrs by sulforhodamine B assay relative to control; assay type: functional; conditions: OVCAR-5, 48 h, read-out: Activity; procedure, shortened: as §1
RPMI-8226 = assay: Growth inhibition of human RPMI8226 cells assessed as cell growth at 10^-5 M after 48 hrs by sulforhodamine B assay relative to control; assay type: functional; conditions: RPMI-8226, 48 h, read-out: Activity; procedure, shortened: as §1
MCF7 = assay: Growth inhibition of human MCF7 cells assessed as cell growth at 10^-5 M after 48 hrs by sulforhodamine B assay relative to control; assay type: functional; conditions: MCF7, 48 h, read-out: Activity; procedure, shortened: as §1
PC-3 = assay: Growth inhibition of human PC3 cells assessed as cell growth at 10^-5 M after 48 hrs by sulforhodamine B assay relative to control; assay type: functional; conditions: PC-3, 48 h, read-out: Activity; procedure, shortened: as §1
SK-MEL-2 = assay: Growth inhibition of human SK-MEL-2 cells assessed as cell growth at 10^-5 M after 48 hrs by sulforhodamine B assay relative to control; assay type: functional; conditions: SK-MEL-2, 48 h, read-out: Activity; procedure, shortened: as §1
NCI-H322M = assay: Growth inhibition of human NCI-H322M cells assessed as cell growth at 10^-5 M after 48 hrs by sulforhodamine B assay relative to control; assay type: functional; conditions: read-out: Activity; procedure, shortened: as §1
HOP-62 = assay: Growth inhibition of human HOP62 cells assessed as cell growth at 10^-5 M after 48 hrs by sulforhodamine B assay relative to control; assay type: functional; conditions: HOP-62, 48 h, read-out: Activity; procedure, shortened: as §1
HT-29 = assay: Growth inhibition of human HT-29 cells assessed as cell growth at 10^-5 M after 48 hrs by sulforhodamine B assay relative to control; assay type: functional; conditions: HT-29, 48 h, read-out: Activity; procedure, shortened: as §1
OVCAR-3 = assay: Growth inhibition of human OVCAR3 cells assessed as cell growth at 10^-5 M after 48 hrs by sulforhodamine B assay relative to control; assay type: functional; conditions: OVCAR-3, 48 h, read-out: Activity; procedure, shortened: as §1
A498 = assay: Growth inhibition of human A498 cells assessed as cell growth at 10^-5 M after 48 hrs by sulforhodamine B assay relative to control; assay type: functional; conditions: A498, 48 h, read-out: Activity; procedure, shortened: as §1
CAKI-1 = assay: Growth inhibition of human CAKI-1 cells assessed as cell growth at 10^-5 M after 48 hrs by sulforhodamine B assay relative to control; assay type: functional; conditions: CAKI-1, 48 h, read-out: Activity; procedure, shortened: as §1
HCT-116 = assay: Growth inhibition of human HCT116 cells assessed as cell growth at 10^-5 M after 48 hrs by sulforhodamine B assay relative to control; assay type: functional; conditions: HCT-116, 48 h, read-out: Activity; procedure, shortened: as §1
OVCAR-8 = assay: Growth inhibition of human OVCAR8 cells assessed as cell growth at 10^-5 M after 48 hrs by sulforhodamine B assay relative to control; assay type: functional; conditions: OVCAR-8, 48 h, read-out: Activity; procedure, shortened: as §1
HCT-15 = assay: Growth inhibition of human HCT15 cells assessed as cell growth at 10^-5 M after 48 hrs by sulforhodamine B assay relative to control; assay type: functional; conditions: HCT-15, 48 h, read-out: Activity; procedure, shortened: as §1

Structure (SMILES) | growth at 10 µM (NCI-H23) | Ki [1] | growth at 10 µM (MOLT-4) | growth at 10 µM (K562) | growth at 10 µM (UACC-257) | Ki (Thymidylate synthase) | growth at 10 µM (COLO 205) | growth at 10 µM (TK-10) | growth at 10 µM (UACC-62) | growth at 10 µM (OVCAR-5) | growth at 10 µM (RPMI-8226) | growth at 10 µM (MCF7) | growth at 10 µM (PC-3) | growth at 10 µM (SK-MEL-2) | growth at 10 µM (NCI-H322M) | growth at 10 µM (HOP-62) | growth at 10 µM (HT-29) | growth at 10 µM (OVCAR-3) | growth at 10 µM (A498) | growth at 10 µM (CAKI-1) | also measured
Cc1ccc(-c2csc(=N)n2CC(=O)N2CCN(c3ccccc3)CC2)cc1 | 101% | 4.29 µM | 94.5% | 100% | 106% | 5.6 µM | 109% | 140% | 85.9% | 110% | 92.4% | 81.4% | 82.1% | 117% | 99.7% | 111% | 111% | 95.4% | 92.6% | 70.4% | growth at 10 µM (HCT-116): 103%; growth at 10 µM (OVCAR-8): 92.9%; growth at 10 µM (HCT-15): 104%
N=c1scc(-c2ccc(Cl)cc2)n1CC(=O)N1CCN(c2ccccc2)CC1 | 98.3% | 0.093 µM | 87% | 84.8% | 105% | 5.09 µM | 105% | 87.2% | 98.1% | 93.8% | 83.4% | 90.8% | 81.8% | 79% | 99.8% | 109% | 92.9% | 113% | 84.9% | 93.3% | growth at 10 µM (HCT-116): 101%; growth at 10 µM (OVCAR-8): 97.8%; growth at 10 µM (HCT-15): 96.8%
N=c1scc(-c2ccccc2)n1CC(=O)N1CCN(c2ccccc2)CC1 | 91.7% | 0.643 µM | 99.6% | 103% | 108% | 1.36 µM | 102% | 127% | 93.5% | 94.1% | 92.1% | 95.3% | 72.3% | 104% | 92.6% | 96.6% | 106% | 109% | 87.2% | 87.5% | growth at 10 µM (HCT-116): 107%; growth at 10 µM (OVCAR-8): 94.7%; growth at 10 µM (HCT-15): 97%
CC(=O)N1CCN(C(=O)Cn2c(-c3ccc(C)cc3)csc2=N)CC1 | 95.7% | 1.64 µM | 73% | 84.3% | 102% | 3.65 µM | 106% | 121% | 74.2% | 122% | 82.3% | 88.9% | 65.2% | 113% | 108% | 101% | 105% | 108% | 80.6% | 81.5% | growth at 10 µM (HCT-116): 85.9%; growth at 10 µM (OVCAR-8): 98.4%; growth at 10 µM (HCT-15): 90.6%
CC(=O)N1CCN(C(=O)Cn2c(-c3ccc(Cl)cc3)csc2=N)CC1 | 96.9% | 0.607 µM | 77% | 72% | 91% | 11.3 µM | 97% | 82.1% | 81.9% | 101% | 73.3% | 84.5% | 81.6% | 95.7% | 90.4% | 93.4% | 85.8% | 97.7% | 67.7% | 82.8% | growth at 10 µM (HCT-116): 93%; growth at 10 µM (OVCAR-8): 91.2%; growth at 10 µM (HCT-15): 86.5%
Cc1ccc(-c2csc(=N)n2CC(=O)N2CCN(C)CC2)cc1 | 93.3% | 0.369 µM | 76.3% | 82.9% | 102% | 19.3 µM | 106% | 129% | 72.6% | 116% | 83.5% | 93.2% | 68.4% | 108% | 104% | 99.5% | 110% | 108% | 80.2% | 78% | growth at 10 µM (HCT-116): 104%; growth at 10 µM (OVCAR-8): 99.5%; growth at 10 µM (HCT-15): 91.6%
CC(=O)N1CCN(C(=O)Cn2c(-c3ccccc3)csc2=N)CC1 | 98.5% | 2.59 µM | 96.2% | 86.8% | 98.5% | 10.9 µM | 99.8% | 138% | 89.6% | 105% | 97.3% | 94.8% | 83.5% | 108% | 94.4% | 85.3% | 101% | 102% | 100% | 76.8% | growth at 10 µM (HCT-116): 96.1%; growth at 10 µM (OVCAR-8): 96.7%; growth at 10 µM (HCT-15): 94.5%
CN1CCN(C(=O)Cn2c(-c3ccc(Cl)cc3)csc2=N)CC1 | 100% | 0.172 µM | 75.1% | 73.1% | 104% | 0.34 µM | 101% | 85.7% | 90.2% | 96.4% | 79.1% | 92.2% | 83.3% | 102% | 95.9% | 101% | 96% | 101% | 80% | 85.9% | growth at 10 µM (HCT-116): 94.4%; growth at 10 µM (OVCAR-8): 96.8%; growth at 10 µM (HCT-15): 93.1%
